Bioassay records from PubChem.
NF-kB neuron act – raises NF-kB expression in human neuronal cells. NF-kB reporter expression; stronger effect = higher value. fold change at 12.5 µM. 190,000 tested, 1.6% active. AID 1239; in the data active = fold change above about 3.3
APP 5'UTR act – APP 5'UTR luciferase reporter activation; SH-SY5Y APP 5'UTR luciferase reporter, luminescence; zero percent = DMSO vehicle wells; activation, % at 2 µM; 190,000 tested, 1% active;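 active = activation above a set limit, based on mean plus 3 SD of controls, cut at about 140% in these data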
STAT3 act-1 – STAT3 signaling activation; U3A cells, IL-6 STAT3-luciferase reporter, luminescence; 100% = signal with IL-6 EC80 alone; activation (% of control), % at 5.6 µM; 190,000 tested, 0.91% active; AID 871;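 active = activation above the screen-wide mean of compound activation plus 3 SD, cut at about 130% in these data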
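System – human U3A cells carrying STAT3-luciferase construct · Probe or stimulus – Interleukin-6, 33 ng/mL · Schedule – compound 1 h, then IL-6 6 h at 37 °C · Signal – luminescence from STAT3-driven luciferase reporter · Evaluation – percent of IL-6-only median luminescence · Benchmarks – IL-6-only high control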
STAT3 blocker – reduces IL-6 driven STAT3 reporter signal. U3A cells, IL-6 STAT3-luciferase reporter, luminescence; host cell line lacks STAT1. inhibition, % at 5.5 µM. 190,000 tested, 0.89% active;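 active = inhibition above the mean inhibition across all screened compounds plus 3 SD, cut at about 44% in these data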
STAT1 act-1 – activators of IFN-gamma induced STAT1 signaling; NIH 3T3 STAT1-luciferase reporter, luminescence; 100% = IFN-gamma alone, no compound; activation (% of control), % at 5.5 µM; 200,000 tested, 2.6% active; AID 932;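 active = activation above the screen-wide mean activation plus 3 SD, cut at about 130% in these data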
STAT1 inh – inhibitors of IFN-gamma induced STAT1 signaling. NIH 3T3 STAT1-luciferase reporter, luminescence. inhibition, % at 5.5 µM. 200,000 tested, 0.35% active. AID 920;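 active = inhibition above a set limit, the mean inhibition across all tested compounds plus 3 SD, cut at about 34% in these data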
STAT3 act-2 – confirmation of STAT3 signaling activators | 1,200 tested, 64% active | shares compounds with STAT3 act-1 | U3A STAT3-luciferase reporter, IL-6 potentiation, luminescence; U3A cells lack STAT1; 100 means same as IL-6 alone | AID 1267 | potentiation (% of control), % at 5.7 µM;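 active = percent activation of the STAT3 luciferase reporter above a set limit taken from the earlier primary screen, cut at about 130% in these data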
NFkB act 2 – counter-screen for STAT3 activators: NF-kappaB activation. activation (% of control), % at 5.7 µM. 1,200 tested, 11% active. shares compounds with STAT3 act-1. human cells, NF-kappaB reporter activation. AID 1309; in the data active = activation above about 120%;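 also: reporter induced by TNF-alpha stimulation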
STAT1 act-2 – activates STAT1, counter-screen to STAT3 activators. shares compounds with STAT3 act-1. NIH 3T3 STAT1-luciferase reporter, IFN-gamma, luminescence. activation (% of control), % at 5.7 µM. 1,200 tested, 13% active;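 active = activation above the solvent-only control well mean plus 3 SD, set per screening run, cut at about 120% in these data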
Large screens that a line does not name were inactive (follow-up assays come after a bar, where shown). Rows were chosen to be rich in hits. Some 5.1% of all compounds tested hit in one or more screens of this group.

C=CCn1c(SCC#N)nc2ccccc2c1=O	STAT3 act-1 136 | STAT3 act-2 inactive | NFkB act 2 inactive | STAT1 act-2 inactive
Clc1ccsc1-c1ccnc(-n2cccc2)n1	STAT3 act-1 140.5 | STAT3 act-2 160.2 | NFkB act 2 inactive | STAT1 act-2 inactive
CC(=O)c1sc2nc(-c3cccs3)cc(C(F)(F)F)c2c1N	STAT3 act-1 162 | STAT3 act-2 146 | NFkB act 2 inactive | STAT1 act-2 inactive
CN(C)C(=O)c1nc2ccccc2s1	none
NC(=O)Nc1ccc2c(c1)OCCO2	none (no result: APP 5'UTR act)
COc1ccc(Br)cc1C(=O)Nc1cccc2ncccc12	none
COc1cc(NC(=O)c2cc(-c3ccco3)on2)c(OC)cc1Cl	STAT3 act-1 165 | STAT3 act-2 145 | NFkB act 2 inactive | STAT1 act-2 inactive
COc1ccc(C(C[N+](=O)[O-])c2c(C)[nH]c3ccccc23)cc1OC (stereo not drawn)	STAT3 act-1 138 | STAT3 act-2 inactive | NFkB act 2 inactive | STAT1 act-2 inactive
CC1Cc2ccccc2N1C(=S)NC(=O)c1ccco1 (stereo not drawn)	none
Cc1nc2ccc(NC(=O)c3cccnc3)cc2s1	none
O=C(CCC(=O)N/N=C/c1ccccc1O)NCc1ccccc1	none
Cc1ccc(-c2ccc(SCC(=O)Nc3nonc3C)nn2)cc1	none
CC(C)CC1c2[nH]c3ccccc3c2CCN1C(=O)CCC(=O)N(C)C (stereo not drawn)	STAT3 act-1 144.5 | STAT3 act-2 150.1 | NFkB act 2 inactive | STAT1 act-2 inactive
COC(=O)c1ccc(-n2c(C)cc(C(=O)CSc3ccc(NC(C)=O)cc3)c2C)cc1	none
CC1CC(C)CN(C(=O)CSCC(=O)Nc2nc(-c3cccs3)cs2)C1 (stereo not drawn)	STAT3 act-1 136 | STAT3 act-2 inactive | NFkB act 2 inactive | STAT1 act-2 inactive
CC1=NOC(=O)/C1=C\c1ccc(-c2ccc(Br)cc2)o1	STAT3 act-1 136 | STAT3 act-2 inactive | NFkB act 2 inactive | STAT1 act-2 inactive
Cc1c(CN2CCc3c([nH]c4ccccc34)C2CC(C)C)cnn1C (stereo not drawn)	STAT3 act-1 138.6 | STAT3 act-2 143.1 | NFkB act 2 inactive | STAT1 act-2 inactive
CCOC(=O)c1nnn(-c2nonc2N)c1-c1ccc(OC)cc1	none
Cc1ccccc1/C=N/Nc1nc2ccccc2[nH]1	none
CCOCCCNC(=O)c1ccc2c(c1)N=C(CC)c1cc(Br)ccc1S2	STAT3 act-1 157 | STAT3 act-2 inactive | NFkB act 2 160 | STAT1 act-2 inactive
Cc1c(C(=O)NC(Cc2ccccc2)c2nc3ccccc3[nH]2)cccc1[N+](=O)[O-] (stereo not drawn)	none
CCCc1cc(C(=O)Nc2cc(OC)c(Cl)cc2OC)no1	STAT3 act-1 166 | STAT3 act-2 162 | NFkB act 2 inactive | STAT1 act-2 inactive
O=C(OCc1ccccc1)c1cccc(-c2nnc(-c3ccccc3)o2)c1	none
COc1ccc(CN2CCN(S(=O)(=O)c3ccc(C)cc3)CC2)cc1Br	STAT3 act-1 144 | STAT3 act-2 137 | NFkB act 2 inactive | STAT1 act-2 inactive
C=CCn1c(SCC(=O)NC2CCCCC2)nc2ccccc2c1=O	none
O=C(OCC(=O)N1CCN(C(=O)c2ccco2)CC1)c1ccccc1OCc1ccccc1	none
COc1ccc(NC(=O)c2[nH]c(C)c(C(C)=O)c2C)cc1	STAT3 act-1 143 | STAT3 act-2 159 | NFkB act 2 121 | STAT1 act-2 129
